Measurements reported in ChEMBL document CHEMBL1671813, “Discovery of potent competitive antagonists and positive modulators of the P2X2 receptor” (J Med Chem, 2011).
Active and inactive are the calls of the source. The calls are words filed in the database; no cut-off is given here.

Experiments:
[1] = molecular target: P2Y purinoceptor 2 (Homo sapiens, UniProt P41231); test: Antagonist activity against human P2Y2 receptor expressed in 1321N1 astrocytoma cells by calcium mobilization assay; assay type: functional, cell-based
Sequence of P2Y purinoceptor 2 (P41231 whole entry): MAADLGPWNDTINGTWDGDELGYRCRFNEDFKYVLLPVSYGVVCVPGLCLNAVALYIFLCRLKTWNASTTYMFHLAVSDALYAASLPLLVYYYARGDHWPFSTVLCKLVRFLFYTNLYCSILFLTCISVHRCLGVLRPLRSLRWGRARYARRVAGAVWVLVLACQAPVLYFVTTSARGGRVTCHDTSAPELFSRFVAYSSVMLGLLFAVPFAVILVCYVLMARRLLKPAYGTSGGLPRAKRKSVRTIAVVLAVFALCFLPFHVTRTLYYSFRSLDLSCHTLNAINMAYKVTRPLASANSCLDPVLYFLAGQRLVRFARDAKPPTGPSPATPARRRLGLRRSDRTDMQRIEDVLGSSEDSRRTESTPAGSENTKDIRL
In short: (§1)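 Astrocytoma cell lines stably transfected with human P2Y2, human P2Y4 or rat P2Y6 receptor. Inhibition of receptor-mediated intracellular calcium mobilization was measured.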

[2] = molecular target: P2Y purinoceptor 6 (Rattus norvegicus) (UniProt Q63371); test: Antagonist activity against rat P2Y6 receptor expressed in 1321N1 astrocytoma cells by calcium mobilization assay
[3] = molecular target: P2Y purinoceptor 4 (Homo sapiens, UniProt P51582); test: Antagonist activity against human P2Y4 receptor expressed in 1321N1 astrocytoma cells by calcium mobilization assay; assay type: functional, cell-based; in short: as §1
Sequence of P2Y purinoceptor 4 (P51582 whole entry): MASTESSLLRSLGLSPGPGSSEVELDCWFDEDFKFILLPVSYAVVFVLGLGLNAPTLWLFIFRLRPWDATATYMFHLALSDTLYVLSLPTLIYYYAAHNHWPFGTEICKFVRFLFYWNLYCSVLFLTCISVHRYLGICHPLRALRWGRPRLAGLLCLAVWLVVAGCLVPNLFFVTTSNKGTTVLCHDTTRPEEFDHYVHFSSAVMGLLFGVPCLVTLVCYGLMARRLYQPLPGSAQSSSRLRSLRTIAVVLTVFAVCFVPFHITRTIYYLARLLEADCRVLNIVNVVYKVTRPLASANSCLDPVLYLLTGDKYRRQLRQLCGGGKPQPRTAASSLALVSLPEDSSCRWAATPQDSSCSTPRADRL

[4] = molecular target: T1, P2X purinoceptor 2 (Rattus norvegicus) (UniProt P49653); test: Antagonist activity against rat P2X2 receptor expressed in Xenopus laevis oocyte assessed as potentiation of ATP-induced inward current at 100 nM by two-electrode voltage-clamp electrophysiology
T1 sequence (whole entry): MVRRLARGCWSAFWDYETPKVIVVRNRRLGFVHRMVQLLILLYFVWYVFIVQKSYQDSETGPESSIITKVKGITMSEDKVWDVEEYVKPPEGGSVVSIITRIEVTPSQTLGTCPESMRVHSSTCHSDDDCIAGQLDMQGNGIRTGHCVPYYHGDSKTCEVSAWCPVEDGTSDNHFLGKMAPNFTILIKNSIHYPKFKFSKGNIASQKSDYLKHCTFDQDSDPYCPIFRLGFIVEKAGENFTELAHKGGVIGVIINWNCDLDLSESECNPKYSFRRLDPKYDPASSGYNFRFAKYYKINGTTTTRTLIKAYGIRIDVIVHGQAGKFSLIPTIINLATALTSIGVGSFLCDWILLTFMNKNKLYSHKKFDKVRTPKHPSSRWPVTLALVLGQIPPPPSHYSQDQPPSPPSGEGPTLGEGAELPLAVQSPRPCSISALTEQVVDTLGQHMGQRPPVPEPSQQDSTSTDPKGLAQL

[5] = molecular target: T2, P2X purinoceptor 2 (Rattus norvegicus, UniProt P49653); test: Antagonist activity against rat P2X2 receptor expressed in Xenopus laevis oocyte assessed as inhibition of ATP-induced inward current by two-electrode voltage-clamp electrophysiology
T2 sequence (P49653 whole entry): T1 sequence (whole entry)

[6] = molecular target: T2, P2X purinoceptor 2; test: Antagonist activity against rat P2X2 receptor expressed in Xenopus laevis oocyte assessed as inhibition of […] inward current by two-electrode voltage-clamp electrophysiology; assay type: functional
In short: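 Rat P2X2 or P2X4 cRNA was injected into collagenase-defolliculated Xenopus oocytes, which were kept at 19°C in ORi. Two-electrode voltage clamp was run 2-3 days later with perfusion in calcium-free Mg-ORi. 10 μM ATP was applied until steady-state current, then coapplied with incrementally larger test concentrations, with ATP-alone washout between. Inhibition was taken from the stationary current ratio, and IC50 from a Hill fit to pooled data.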

[7] = Selectivity ratio of IC50 for rat P2X2 receptor to IC50 for rat P2X4 receptor
[8] = molecular target: T3, P2X purinoceptor 7 (Rattus norvegicus, UniProt Q64663); test: Antagonist activity against rat P2X7 receptor expressed in Xenopus laevis oocyte assessed as inhibition of […] inward current by two-electrode voltage-clamp electrophysiology; assay type: functional
T3 sequence (Q64663 whole entry): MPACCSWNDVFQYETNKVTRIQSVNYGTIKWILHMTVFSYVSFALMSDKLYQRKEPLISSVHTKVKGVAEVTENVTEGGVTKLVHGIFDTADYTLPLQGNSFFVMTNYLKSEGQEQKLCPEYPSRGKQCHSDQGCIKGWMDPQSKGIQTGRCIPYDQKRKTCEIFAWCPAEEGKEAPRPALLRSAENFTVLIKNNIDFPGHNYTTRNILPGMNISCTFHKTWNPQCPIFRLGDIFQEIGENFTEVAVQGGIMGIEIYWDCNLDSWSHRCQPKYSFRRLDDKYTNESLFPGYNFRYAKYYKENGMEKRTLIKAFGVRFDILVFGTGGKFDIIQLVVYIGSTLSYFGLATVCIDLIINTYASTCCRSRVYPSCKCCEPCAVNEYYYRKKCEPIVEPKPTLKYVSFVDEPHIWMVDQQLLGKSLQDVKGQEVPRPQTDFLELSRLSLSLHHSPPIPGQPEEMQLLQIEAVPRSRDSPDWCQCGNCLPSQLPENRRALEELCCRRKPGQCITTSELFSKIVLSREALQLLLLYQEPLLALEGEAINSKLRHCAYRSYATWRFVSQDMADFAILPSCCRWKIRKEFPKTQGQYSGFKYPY

[9] = molecular target: T4, P2X purinoceptor 1 (Rattus norvegicus, UniProt P47824); test: Antagonist activity against rat P2X1 receptor expressed in Xenopus laevis oocyte assessed as inhibition of alpha, beta-meATP-induced inward current by two-electrode voltage-clamp electrophysiology; assay type: functional
T4 sequence (P47824 whole entry): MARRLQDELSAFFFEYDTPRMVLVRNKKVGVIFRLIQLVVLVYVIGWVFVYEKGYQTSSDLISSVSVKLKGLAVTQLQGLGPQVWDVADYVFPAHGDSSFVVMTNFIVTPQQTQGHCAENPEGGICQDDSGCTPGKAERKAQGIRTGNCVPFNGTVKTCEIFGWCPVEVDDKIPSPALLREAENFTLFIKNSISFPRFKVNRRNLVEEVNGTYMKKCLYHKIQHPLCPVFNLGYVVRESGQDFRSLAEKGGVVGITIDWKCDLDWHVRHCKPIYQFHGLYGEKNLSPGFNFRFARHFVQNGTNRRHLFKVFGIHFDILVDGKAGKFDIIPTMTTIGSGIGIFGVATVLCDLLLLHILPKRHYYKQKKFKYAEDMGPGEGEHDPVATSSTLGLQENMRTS

[10] = Selectivity ratio of IC50 for rat P2X2 receptor to IC50 for rat P2X7 receptor
[11] = Selectivity ratio of IC50 for rat P2X2 receptor to IC50 for rat P2X1 receptor
[12] = molecular target: T5, P2X purinoceptor 4 (Rattus norvegicus, UniProt P51577); test: Antagonist activity against rat P2X4 receptor expressed in Xenopus laevis oocyte assessed as inhibition of ATP-induced inward current by two-electrode voltage-clamp electrophysiology
T5 sequence (P51577 whole entry): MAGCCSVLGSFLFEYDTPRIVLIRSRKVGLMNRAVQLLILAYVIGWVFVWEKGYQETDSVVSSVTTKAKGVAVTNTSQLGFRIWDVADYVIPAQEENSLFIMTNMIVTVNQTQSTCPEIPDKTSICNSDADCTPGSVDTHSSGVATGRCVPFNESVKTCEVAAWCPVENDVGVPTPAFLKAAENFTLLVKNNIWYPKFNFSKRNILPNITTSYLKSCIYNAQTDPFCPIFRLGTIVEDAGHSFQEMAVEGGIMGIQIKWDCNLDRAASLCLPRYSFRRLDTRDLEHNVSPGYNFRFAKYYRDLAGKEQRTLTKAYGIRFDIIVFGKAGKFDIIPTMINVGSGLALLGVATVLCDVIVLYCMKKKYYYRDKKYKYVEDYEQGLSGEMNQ

[13] = molecular target: T6, P2X2/P2X3 receptor (Rattus norvegicus, UniProt P49653+P49654); test: Antagonist activity against rat P2X2/3 receptor expressed in Xenopus laevis oocyte assessed as inhibition of alpha, beta-meATP-induced inward current by two-electrode voltage-clamp electrophysiology; assay type: functional
T6 sequence (P49653 whole entry): T1 sequence (whole entry)
T6 sequence (P49654 whole entry): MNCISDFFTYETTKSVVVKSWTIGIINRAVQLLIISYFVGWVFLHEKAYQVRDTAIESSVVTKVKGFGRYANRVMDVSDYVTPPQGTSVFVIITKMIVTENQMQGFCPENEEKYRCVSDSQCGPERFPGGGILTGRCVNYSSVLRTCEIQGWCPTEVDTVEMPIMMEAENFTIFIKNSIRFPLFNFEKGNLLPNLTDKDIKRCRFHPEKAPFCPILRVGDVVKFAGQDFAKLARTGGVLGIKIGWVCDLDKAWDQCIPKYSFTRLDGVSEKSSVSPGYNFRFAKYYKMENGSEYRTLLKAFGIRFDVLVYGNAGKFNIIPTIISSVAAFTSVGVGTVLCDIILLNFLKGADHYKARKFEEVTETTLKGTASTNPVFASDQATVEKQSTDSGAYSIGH
In short: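 Heteromer formed by injecting rP2X2 and rP2X3 cRNA at 1:2 (w/w). Agonist 1 μM α,β-meATP, applied repeatedly to keep homomeric P2X3 desensitized. Same steady-state coapplication protocol in Ca-free Mg-ORi. IC50 from a Hill fit to pooled data from 5-7 experiments.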

[14] = molecular target: T7, P2X purinoceptor 3 (Rattus norvegicus, UniProt P49654); test: Antagonist activity against rat P2X3 receptor expressed in Xenopus laevis oocyte assessed as inhibition of alpha, beta-meATP-induced inward current by two-electrode voltage-clamp electrophysiology; assay type: functional
T7 sequence (P49654 whole entry): T6 sequence (P49654 whole entry)

[15] = Selectivity ratio of IC50 for rat P2X2 receptor to IC50 for rat P2X3 receptor
[16] = Selectivity ratio of IC50 for rat P2X2 receptor to IC50 for rat P2X2/3 receptor
[17] = molecular target: P2Y purinoceptor 12 (Homo sapiens, UniProt Q9H244); test: Displacement of [3H]PSB0413 from human platelet P2Y12 receptor
Sequence of P2Y purinoceptor 12 (Q9H244 whole entry): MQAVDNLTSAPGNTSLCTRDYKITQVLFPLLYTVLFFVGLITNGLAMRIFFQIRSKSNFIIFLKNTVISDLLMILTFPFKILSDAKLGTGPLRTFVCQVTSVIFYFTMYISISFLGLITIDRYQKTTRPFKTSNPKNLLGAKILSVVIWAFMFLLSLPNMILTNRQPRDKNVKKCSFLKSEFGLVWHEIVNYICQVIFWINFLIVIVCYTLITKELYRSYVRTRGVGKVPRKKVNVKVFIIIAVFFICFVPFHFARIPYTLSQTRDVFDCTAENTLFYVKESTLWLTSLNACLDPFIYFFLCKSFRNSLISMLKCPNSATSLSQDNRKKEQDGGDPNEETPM

[18] = molecular target: T1, P2X purinoceptor 2 (Rattus norvegicus); test: Antagonist activity against rat P2X2 receptor expressed in Xenopus laevis oocyte assessed as maximum current amplitude by two-electrode voltage-clamp electrophysiology; assay type: functional
In short: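 Rat P2X2-expressing oocytes were voltage-clamped in Mg-ORi. Test compound at 100 nM was coapplied with 10 μM ATP. Current amplitude was expressed as a percentage of the current elicited by ATP alone (set at 100%).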

[19] = molecular target: T2, P2X purinoceptor 2; test: Positive modulator activity against rat P2X2 receptor expressed in Xenopus laevis oocyte assessed as maximum ATP-induced inward current by two-electrode voltage-clamp electrophysiology in presence of 10 uM ATP

Row | SMILES | IC50 [1] | IC50 [2] | IC50 [3] | IC50 [5] | IC50 [6] | IC50 [12] | Ki [17] | further results
1 | Nc1c(S(=O)(=O)O)cc(Nc2cccc(Cc3ccccc3)c2)c2c1C(=O)c1ccccc1C2=O | > 10 µM | > 10 µM | > 10 µM |  |  |  |  | potentiation % [4]: 120%
2 | Cc1cc(/N=N/c2ccc(S(=O)(=O)O)cc2S(=O)(=O)O)c(COP(=O)(O)O)c(C=O)c1O |  |  |  | 4 µM | 39.8 µM |  |  | 
3 | Nc1ncnc2c1ncn2[C@@H]1O[C@H](COP(=O)(O)OP(=O)(O)OP(=O)(O)O)[C@H]2OC3(O[C@H]21)C([N+](=O)[O-])=CC(=[N+]([O-])[O-])C=C3[N+](=O)[O-] (stereo partly drawn) [TNP-ATP SODIUM] |  |  |  | 4 µM | 39.8 µM |  |  | 
4 | Nc1c(S(=O)(=O)O)cc(Nc2ccc(S(=O)(=O)O)c(Nc3nc(Cl)nc(Cl)n3)c2)c2c1C(=O)c1ccccc1C2=O | 10 µM | > 10 µM | > 10 µM | 0.079 µM |  | > 10 µM |  | IC50 [7]: > 0.12 µM; IC50 [8]: > 10 µM; IC50 [9]: 0.422 µM; IC50 [10]: > 0.12 µM; IC50 [11]: 0.0062 µM; IC50 [13]: 1.04 µM; IC50 [14]: 0.494 µM; IC50 [15]: 0.0053 µM; IC50 [16]: 0.0132 µM
5 | COc1cccc(Nc2cc(S(=O)(=O)O)c(N)c3c2C(=O)c2ccccc2C3=O)c1 | 10 µM | > 10 µM | 10 µM | 0.623 µM |  | > 10 µM | 10 µM | 
6 | Nc1c(S(=O)(=O)O)cc(Nc2ccc(Nc3nc(Cl)nc(Nc4cccc(S(=O)(=O)O)c4)n3)c(S(=O)(=O)O)c2)c2c1C(=O)c1ccccc1C2=O [RB 2] |  | 4.34 µM |  | 4 µM | 39.8 µM |  | 0.68 µM | 
7 | Nc1c(S(=O)(=O)O)cc(Nc2cccc(Oc3ccccc3)c2)c2c1C(=O)c1ccccc1C2=O | 10 µM | 4.56 µM |  |  |  |  |  | Activity [18]: Active; EC50 [19]: 0.489 µM; potentiation % [4]: 132%
8 | Cc1cccc(Nc2cc(S(=O)(=O)O)c(N)c3c2C(=O)c2ccccc2C3=O)c1 | 10 µM | 3.92 µM | > 10 µM | 0.8 µM |  | > 10 µM | 10 µM | 
